{"source": "ChEMBL document CHEMBL1255388", "about": "“Antimalarial asexual stage-specific and gametocytocidal activities of HIV protease inhibitors” (Antimicrob Agents Chemother, 2010)", "format_in_all_cases": "functional, organism-based", "key": {"[1]": {"tested_on": "Plasmodium falciparum", "experiment": "Antigametocyte activity against ring stage Plasmodium falciparum D10 assessed as inhibition of parasite growth at 150 uM after 1 to 8 hrs", "outline": "(§1)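 Synchronized D10 cultures exposed to drug at 0 h (ring), 24 h (trophozoite) or 36 h (schizont) postsynchronization. After exposure, parasites washed, resuspended in drug-free medium and labelled with 0.5 μCi/well [3H]hypoxanthine for 40 h. Uptake compared with vehicle controls. Triplicate wells, repeated on at least two separate occasions.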"}, "[2]": {"tested_on": "Plasmodium falciparum", "experiment": "Antigametocyte activity against Plasmodium falciparum D10 trophozoites assessed as inhibition of parasite growth at 150 uM after 1 to 8 hrs", "outline": "as §1"}, "[3]": {"tested_on": "Plasmodium falciparum", "experiment": "Antimicrobial activity against chloroquine-sensitive Plasmodium falciparum D10 after 48 hrs", "conditions": "D10, 48 h", "outline": "(§2)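 In vitro growth inhibition of P. falciparum asexual cultures. Concentrations giving 10, 50 and 90% inhibition (± SE) were obtained by nonlinear regression curve fitting. Each assay was run in triplicate on at least two separate occasions.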"}, "[4]": {"tested_on": "Plasmodium falciparum", "experiment": "Antigametocyte activity against Plasmodium falciparum harboring GFP-tagged Pfs16 protein assessed as reduction in number of gametocytes after 40 hrs by [3H]hypoxanthine incorporation assay"}, "[5]": {"tested_on": "Plasmodium falciparum", "experiment": "Antigametocyte activity against Plasmodium falciparum D10 schizonts assessed as inhibition of parasite growth at 150 uM after 1 to 8 hrs", "outline": "as §1"}, "[6]": {"tested_on": "Plasmodium falciparum", "experiment": "Antigametocyte activity against drug-resistant Plasmodium falciparum Dd2 schizonts assessed as inhibition of parasite growth at 150 uM after 1 to 8 hrs", "outline": "(§3)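 Synchronized P. falciparum cultures were drug-exposed at 0 (ring), 24 (trophozoite) or 36 h (schizont) post-synchronization. They were then washed, resuspended in drug-free medium and seeded with 0.5 μCi/well [3H]hypoxanthine for 40 h. Incorporation was compared with vehicle controls. Triplicate, on at least two separate occasions.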"}, "[7]": {"tested_on": "Plasmodium falciparum", "experiment": "Antigametocyte activity against drug-resistant Plasmodium falciparum Dd2 trophozoites assessed as inhibition of parasite growth at 150 uM after 1 to 8 hrs", "outline": "as §3"}, "[8]": {"tested_on": "Plasmodium falciparum", "experiment": "Antimicrobial activity against chloroquine-resistant Plasmodium falciparum Dd2 after 48 hrs", "conditions": "Dd2, 48 h", "outline": "as §2"}, "[9]": {"tested_on": "Plasmodium falciparum", "experiment": "Antimicrobial activity against Plasmodium falciparum harboring […]-tagged Pfs16 protein after 48 hrs", "outline": "as §2"}, "[10]": {"tested_on": "Plasmodium falciparum", "experiment": "Antimicrobial activity against chloroquine-sensitive Plasmodium falciparum 3D7 after 48 hrs", "conditions": "3D7, 48 h", "outline": "as §2"}, "[11]": {"tested_on": "Plasmodium falciparum", "experiment": "Antigametocyte activity against drug-resistant ring stage Plasmodium falciparum Dd2 assessed as inhibition of parasite growth at 150 uM after 1 to 8 hrs", "outline": "as §3"}, "[12]": {"tested_on": "Plasmodium falciparum", "experiment": "Antigametocyte activity against Plasmodium falciparum harboring GFP-tagged Pfs16 protein assessed as inhibition of [3H]hypoxanthine incorporation after 40 hrs"}, "[13]": {"tested_on": "Plasmodium falciparum", "experiment": "Antigametocyte activity against Plasmodium falciparum D10 schizonts assessed as inhibition of parasite growth at 20 uM after 1 to 8 hrs", "outline": "as §1"}, "[14]": {"tested_on": "Plasmodium falciparum", "experiment": "Antigametocyte activity against drug-resistant ring stage Plasmodium falciparum Dd2 assessed as inhibition of parasite growth at 20 uM after 1 to 8 hrs", "outline": "as §3"}, "[15]": {"tested_on": "Plasmodium falciparum", "experiment": "Antigametocyte activity against drug-resistant Plasmodium falciparum Dd2 schizonts assessed as inhibition of parasite growth at 20 uM after 1 to 8 hrs", "outline": "as §3"}, "[16]": {"tested_on": "Plasmodium falciparum", "experiment": "Antigametocyte activity against drug-resistant Plasmodium falciparum Dd2 trophozoites assessed as inhibition of parasite growth at 20 uM after 1 to 8 hrs", "outline": "as §3"}, "[17]": {"tested_on": "Plasmodium falciparum", "experiment": "Antigametocyte activity against Plasmodium falciparum D10 trophozoites assessed as inhibition of parasite growth at 20 uM after 1 to 8 hrs", "outline": "as §1"}, "[18]": {"tested_on": "Plasmodium falciparum", "experiment": "Antigametocyte activity against ring stage Plasmodium falciparum D10 assessed as inhibition of parasite growth at 20 uM after 1 to 8 hrs", "outline": "as §1"}, "[19]": {"tested_on": "Plasmodium falciparum", "experiment": "Antigametocyte activity against drug-resistant Plasmodium falciparum Dd2 schizonts assessed as inhibition of parasite growth at 50 nM after 1 to 8 hrs", "outline": "as §3"}, "[20]": {"tested_on": "Plasmodium falciparum", "experiment": "Antigametocyte activity against drug-resistant ring stage Plasmodium falciparum Dd2 […] assessed as inhibition of parasite growth at 50 nM after 1 to 8 hrs", "outline": "as §3"}, "[21]": {"tested_on": "Plasmodium falciparum", "experiment": "Antigametocyte activity against drug-resistant Plasmodium falciparum Dd2 trophozoites assessed as inhibition of parasite growth at 50 nM after 1 to 8 hrs", "outline": "as §3"}, "[22]": {"tested_on": "Plasmodium falciparum", "experiment": "Antigametocyte activity against Plasmodium falciparum D10 schizonts assessed as inhibition of parasite growth at 50 nM after 1 to 8 hrs", "outline": "as §1"}, "[23]": {"tested_on": "Plasmodium falciparum", "experiment": "Antigametocyte activity against ring stage Plasmodium falciparum D10 assessed as inhibition of parasite growth at 50 nM after 1 to 8 hrs", "outline": "as §1"}, "[24]": {"tested_on": "Plasmodium falciparum", "experiment": "Antigametocyte activity against Plasmodium falciparum D10 trophozoites assessed as inhibition of parasite growth at 50 nM after 1 to 8 hrs", "outline": "as §1"}, "[25]": {"tested_on": "Plasmodium falciparum", "experiment": "Antigametocyte activity against drug-resistant ring stage Plasmodium falciparum Dd2 assessed as inhibition of parasite growth at 40 uM after 1 to 8 hrs", "outline": "as §3"}, "[26]": {"tested_on": "Plasmodium falciparum", "experiment": "Antigametocyte activity against drug-resistant Plasmodium falciparum Dd2 trophozoites assessed as inhibition of parasite growth at 40 uM after 1 to 8 hrs", "outline": "as §3"}, "[27]": {"tested_on": "Plasmodium falciparum", "experiment": "Antigametocyte activity against drug-resistant Plasmodium falciparum Dd2 schizonts assessed as inhibition of parasite growth at 40 uM after 1 to 8 hrs", "outline": "as §3"}, "[28]": {"tested_on": "Plasmodium falciparum", "experiment": "Antigametocyte activity against Plasmodium falciparum D10 schizonts assessed as inhibition of parasite growth at 40 uM after 1 to 8 hrs", "outline": "as §1"}, "[29]": {"tested_on": "Plasmodium falciparum", "experiment": "Antigametocyte activity against ring stage Plasmodium falciparum D10 assessed as inhibition of parasite growth at 40 uM after 1 to 8 hrs", "outline": "as §1"}, "[30]": {"tested_on": "Plasmodium falciparum", "experiment": "Antigametocyte activity against Plasmodium falciparum D10 trophozoites assessed as inhibition of parasite growth at 40 uM after 1 to 8 hrs", "outline": "as §1"}}, "note": "The source made the active and inactive calls. No cut-off for these calls is given here.", "data": [{"smiles": "CCC[C@@]1(CCc2ccccc2)CC(O)=C([C@H](CC)c2cccc(NS(=O)(=O)c3ccc(C(F)(F)F)cn3)c2)C(=O)O1", "values": [{"measurement": "inhibition", "setting": "[1]", "result": "inactive"}, {"measurement": "inhibition", "setting": "[2]", "result": "Active"}, {"measurement": "EC50", "setting": "[3]", "result": 12000, "unit": "nM"}, {"measurement": "inhibition", "setting": "[4]", "result": "Dose-dependent effect"}, {"measurement": "inhibition", "setting": "[5]", "result": "Active"}, {"measurement": "inhibition", "setting": "[6]", "result": "Active"}, {"measurement": "inhibition", "setting": "[7]", "result": "Active"}, {"measurement": "EC50", "setting": "[8]", "result": 21000, "unit": "nM"}, {"measurement": "EC50", "setting": "[9]", "result": 18000, "unit": "nM"}, {"measurement": "EC50", "setting": "[10]", "result": 20000, "unit": "nM"}, {"measurement": "inhibition", "setting": "[11]", "result": "inactive"}, {"measurement": "inhibition", "setting": "[12]", "result": "Active"}]}, {"smiles": "Cc1cccc(C)c1OCC(=O)N[C@@H](Cc1ccccc1)[C@@H](O)C[C@H](Cc1ccccc1)NC(=O)[C@H](C(C)C)N1CCCNC1=O", "note": "[LOPINAVIR]", "values": [{"measurement": "EC50", "setting": "[3]", "result": 2000, "unit": "nM"}, {"measurement": "inhibition", "setting": "[4]", "result": "Dose-dependent effect"}, {"measurement": "inhibition", "setting": "[13]", "result": "Active"}, {"measurement": "inhibition", "setting": "[14]", "result": "inactive"}, {"measurement": "inhibition", "setting": "[15]", "result": "Active"}, {"measurement": "inhibition", "setting": "[16]", "result": "Active"}, {"measurement": "inhibition", "setting": "[17]", "result": "Active"}, {"measurement": "EC50", "setting": "[9]", "result": 3000, "unit": "nM"}, {"measurement": "inhibition", "setting": "[18]", "result": "inactive"}, {"measurement": "EC50", "setting": "[10]", "result": 2000, "unit": "nM"}]}, {"smiles": "CC(C)CN(C[C@@H](O)[C@H](Cc1ccccc1)NC(=O)O[C@H]1CO[C@H]2OCC[C@H]21)S(=O)(=O)c1ccc(N)cc1", "values": [{"measurement": "EC50", "setting": "[8]", "result": 70000, "unit": "nM"}]}, {"smiles": "CC(C)c1nc(CN(C)C(=O)N[C@H](C(=O)N[C@@H](Cc2ccccc2)C[C@H](O)[C@H](Cc2ccccc2)NC(=O)OCc2cncs2)C(C)C)cs1", "note": "[RITONAVIR]", "values": [{"measurement": "EC50", "setting": "[3]", "result": 3000, "unit": "nM"}, {"measurement": "inhibition", "setting": "[4]", "result": "Dose-dependent effect"}, {"measurement": "EC50", "setting": "[9]", "result": 5000, "unit": "nM"}, {"measurement": "EC50", "setting": "[10]", "result": 3000, "unit": "nM"}]}, {"smiles": "CCN(CC)CCCC(C)Nc1ccnc2cc(Cl)ccc12", "note": "(configuration not stated) [CHLOROQUINE]", "values": [{"measurement": "EC50", "setting": "[3]", "result": 23, "unit": "nM"}, {"measurement": "inhibition", "setting": "[19]", "result": "Active"}, {"measurement": "inhibition", "setting": "[20]", "result": "inactive"}, {"measurement": "inhibition", "setting": "[21]", "result": "Active"}, {"measurement": "inhibition", "setting": "[22]", "result": "Active"}, {"measurement": "EC50", "setting": "[9]", "result": 23, "unit": "nM"}, {"measurement": "EC50", "setting": "[10]", "result": 25, "unit": "nM"}, {"measurement": "inhibition", "setting": "[23]", "result": "inactive"}, {"measurement": "inhibition", "setting": "[24]", "result": "Active"}]}, {"smiles": "CC(C)(C)NC(=O)[C@@H]1C[C@@H]2CCCC[C@@H]2CN1C[C@@H](O)[C@H](Cc1ccccc1)NC(=O)[C@H](CC(N)=O)NC(=O)c1ccc2ccccc2n1", "values": [{"measurement": "inhibition", "setting": "[1]", "result": "Active"}, {"measurement": "inhibition", "setting": "[25]", "result": "inactive"}, {"measurement": "EC50", "setting": "[3]", "result": 3000, "unit": "nM"}, {"measurement": "inhibition", "setting": "[4]", "result": "Dose-dependent effect"}, {"measurement": "inhibition", "setting": "[26]", "result": "Active"}, {"measurement": "inhibition", "setting": "[27]", "result": "Active"}, {"measurement": "inhibition", "setting": "[28]", "result": "inactive"}, {"measurement": "EC50", "setting": "[9]", "result": 5000, "unit": "nM"}, {"measurement": "inhibition", "setting": "[29]", "result": "inactive"}, {"measurement": "inhibition", "setting": "[30]", "result": "Active"}, {"measurement": "EC50", "setting": "[10]", "result": 3000, "unit": "nM"}]}]}
